Data set [1] is filed under the species Rattus norvegicus. Put plainly: Displacement of [3H]BTX-B from VGSC site 2 in rat forebrain membranes at 40 uM incubated at 37 degC for 60 mins. The class given is cell membranes. The settings on record: Brain, Membrane. For orientation: Loss of bound radioactivity is the signal in a displacement assay; it reports binding, not function.
The nature of data set [2]: Drug localization in Sprague-Dawley rat dorsal root ganglions at 100 uM using dansylated compound by two photon confocal microscopy. Format: ADME, tissue-based, Dorsal root ganglion.
Data set [3] has as its system Rattus norvegicus. As to the kind of experiment: Antinociceptive effect in Sprague-Dawley rat model of sciatic nerve constriction-induced neuropathic pain model assessed as reduction in threshold to von Frey filaments applied to affected hind paw at 50 mg/kg, sc measured 2 hrs post dose. Format: functional, organism-based. Further details: dose 50 mg/kg. The procedure, abridged: (§1)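 Adult female Sprague-Dawley rats (150 g at start) with unilateral sciatic nerve ligation; only animals with significant allodynia were used. Drug dissolved in DMSO and diluted in PEG400 to a 200 mg/ml stock, then diluted in PEG400/PBS and given subcutaneously. Von Frey withdrawal threshold measured by the up-and-down method 2 h post-dose. n = 5 per group, vehicle controls; one-way ANOVA with Tukey post hoc tests.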

Data set [4] concerns Rattus norvegicus. Put plainly: Anticonvulsant effect in Sprague-Dawley rat epileptic model assessed as increase in seizure thresholds at 50 mg/kg, po dosed before seizure induction by maximal electroshock test. More on the design: dose 50 mg/kg. The class given is functional, organism-based. A general note: Protection in the maximal electroshock model is a classic sign of anticonvulsant action.

For data set [5], the system named is Rattus norvegicus. Put plainly: Anticonvulsant effect in Sprague-Dawley rat epileptic model assessed as increase in seizure thresholds at 50 mg/kg, po dosed before seizure induction by subcutaneous metrazol seizure threshold test. Format: functional, organism-based. Further details: dose 50 mg/kg. The procedure, abridged: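 Rats pretreated orally with 50 mg/kg of test compound, then seizures induced by subcutaneous Metrazol (scMET) injection; testing done through the NINDS anticonvulsant screening program.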

Data set [6] deals with Sodium channel protein type 2 subunit alpha (Homo sapiens) (UniProt Q99250). Put plainly: Inhibition of human NaV1.2 expressed in HEK293 cells at 10 uM using sodium currents elicited through depolarizing step from holding potential of -100 mV to +10 mV for 25 ms at 15 s intervals by whole cell patch clamp method. The class given is cell-based. The procedure, abridged:
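HEK293 cells stably expressing hNav1.2 were studied by whole-cell patch clamp at 20–22 °C with at least 75% series resistance compensation. Compound came from a 100 mM DMSO stock diluted in perfusion solution (final DMSO at most 0.1%). It was applied after a 3 min control period until current reached steady state. Result expressed as mean percent block ± SEM.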
Background: In patch-clamp work, channel activity is measured electrically.

The subject of data set [7] is Rattus norvegicus. Put plainly: Antinociceptive effect in Sprague-Dawley rat model of sciatic nerve constriction-induced neuropathic pain model assessed as reduction in threshold to von Frey filaments applied to affected hind paw at 100 mg/kg, sc measured 2 hrs post dose. Format: functional, organism-based. Further details: dose 100 mg/kg. The procedure, abridged: as §1

Data set [8] concerns Rattus norvegicus. Put plainly: Antinociceptive effect in Sprague-Dawley rat model of sciatic nerve constriction-induced neuropathic pain model assessed as […] to von Frey filaments applied to affected hind paw at 30 mg/kg, sc measured 2 hrs post dose. Format: functional, organism-based. More on the design: dose 30 mg/kg.

Activity calls are given as the source filed them.

Sodium channel protein type 2 subunit alpha (Homo sapiens), sequence (Q99250 whole entry, looked up, the tested form may be a part): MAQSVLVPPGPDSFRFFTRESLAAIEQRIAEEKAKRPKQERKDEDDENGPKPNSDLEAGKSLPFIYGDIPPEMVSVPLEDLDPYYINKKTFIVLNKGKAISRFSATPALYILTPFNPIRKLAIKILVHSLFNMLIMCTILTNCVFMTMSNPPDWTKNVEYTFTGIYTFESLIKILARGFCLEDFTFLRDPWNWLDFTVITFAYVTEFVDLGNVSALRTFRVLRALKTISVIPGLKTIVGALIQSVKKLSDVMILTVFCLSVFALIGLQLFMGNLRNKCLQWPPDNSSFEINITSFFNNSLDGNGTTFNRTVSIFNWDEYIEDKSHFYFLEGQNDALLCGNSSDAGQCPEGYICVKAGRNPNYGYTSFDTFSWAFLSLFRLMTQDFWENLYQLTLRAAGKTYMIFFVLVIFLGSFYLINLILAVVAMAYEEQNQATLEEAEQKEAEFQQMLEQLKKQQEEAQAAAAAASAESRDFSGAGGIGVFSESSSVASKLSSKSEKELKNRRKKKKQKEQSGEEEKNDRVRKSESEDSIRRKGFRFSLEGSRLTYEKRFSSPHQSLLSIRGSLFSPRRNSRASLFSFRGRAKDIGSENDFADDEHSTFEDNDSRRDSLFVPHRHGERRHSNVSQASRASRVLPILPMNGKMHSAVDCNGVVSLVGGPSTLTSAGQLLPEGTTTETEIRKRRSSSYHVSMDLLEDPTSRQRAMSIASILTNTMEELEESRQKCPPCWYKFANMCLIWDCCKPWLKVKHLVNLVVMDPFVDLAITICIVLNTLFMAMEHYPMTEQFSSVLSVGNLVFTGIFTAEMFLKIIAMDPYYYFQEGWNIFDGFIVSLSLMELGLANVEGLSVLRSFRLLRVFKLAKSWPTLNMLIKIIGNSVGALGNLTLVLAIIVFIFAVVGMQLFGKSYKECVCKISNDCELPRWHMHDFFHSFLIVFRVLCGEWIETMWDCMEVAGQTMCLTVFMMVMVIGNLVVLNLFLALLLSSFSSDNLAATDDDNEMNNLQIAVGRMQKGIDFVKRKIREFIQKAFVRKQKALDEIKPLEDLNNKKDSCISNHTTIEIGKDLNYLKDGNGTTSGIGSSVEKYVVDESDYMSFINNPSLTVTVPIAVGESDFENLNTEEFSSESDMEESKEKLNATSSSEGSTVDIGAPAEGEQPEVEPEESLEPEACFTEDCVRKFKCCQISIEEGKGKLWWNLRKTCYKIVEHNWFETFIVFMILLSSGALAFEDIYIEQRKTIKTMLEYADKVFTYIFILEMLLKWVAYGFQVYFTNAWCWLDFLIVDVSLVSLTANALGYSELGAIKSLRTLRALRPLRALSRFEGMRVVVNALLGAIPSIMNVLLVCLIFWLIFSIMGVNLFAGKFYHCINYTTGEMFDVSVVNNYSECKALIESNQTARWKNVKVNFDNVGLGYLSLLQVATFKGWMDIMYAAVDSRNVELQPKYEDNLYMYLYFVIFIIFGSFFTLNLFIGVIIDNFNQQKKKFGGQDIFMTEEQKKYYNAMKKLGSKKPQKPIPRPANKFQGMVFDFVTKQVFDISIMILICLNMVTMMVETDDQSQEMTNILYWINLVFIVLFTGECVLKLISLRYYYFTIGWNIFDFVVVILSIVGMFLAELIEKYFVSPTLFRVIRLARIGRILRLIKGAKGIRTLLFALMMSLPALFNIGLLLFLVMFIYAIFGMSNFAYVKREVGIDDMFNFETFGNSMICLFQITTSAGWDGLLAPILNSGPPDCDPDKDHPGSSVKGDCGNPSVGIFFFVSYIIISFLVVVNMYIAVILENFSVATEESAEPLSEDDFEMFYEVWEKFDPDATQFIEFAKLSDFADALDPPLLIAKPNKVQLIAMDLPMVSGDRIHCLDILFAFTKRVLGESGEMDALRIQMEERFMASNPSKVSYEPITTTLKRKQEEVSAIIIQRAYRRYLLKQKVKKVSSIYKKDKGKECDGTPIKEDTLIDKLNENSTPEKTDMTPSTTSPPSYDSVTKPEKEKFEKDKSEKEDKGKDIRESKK

As a reminder, the inhibition is the drop in the measured response relative to a control, in per cent. Higher therefore signals strong suppression. For `CCCCCCCC1(c2cccc(Cl)c2)NC(SC)=NC1=O` (centres undefined), the inhibition in data set [1] is 51%.
Take `CCCCCCCC(O)(c1cccc(Cl)c1)c1ccc(C)cn1` (centres undefined): the inhibition in data set [1] was 41%.
On the same count and under the same terms, the result for `CCCCCCCC1(c2cccc(Cl)c2)NC(=O)N(Cc2cccc(F)c2)C1=O` (centres undefined) reads 71%.
With `CN(C)c1cccc2c(S(=O)(=O)NCCCCCC3(c4cccc(Cl)c4)NC(=O)NC3=O)cccc12` (centres undefined), the Drug uptake result in data set [2] is “Active”. Further, the result in data set [3] and in data set [7] was Active. Moreover, the values for the inhibition in data set [1] and in data set [6] were 86% and 59%, respectively. Besides, the result in data set [4] and in data set [5] was inactive.
Take `CCCCCCCC1(c2cccc(Cl)c2)C(=O)N=C(SC)N1C` (centres undefined): the inhibition in data set [1] is 18%.
As for `CC(C)=CCCC(C)CCC(O)(C(N)=O)c1cccc(Cl)c1` (centres undefined), the inhibition in data set [1] is 40%.
`C=CCN1C(=O)NC(CCCCCCC)(c2cccc(Cl)c2)C1=O` (centres undefined): the inhibition in data set [1] worked out at 83%.
Still for that read-out and setting: the result for `CC(C)=CCC/C(C)=C/CC(O)(C(N)=O)c1cccc(Cl)c1` (centres undefined) reads 84%.
For `CCCCCCCC1(c2cccc(Cl)c2)NC(=O)NC1=O` (centres undefined), the outcome in data set [3] and in data set [7] was Active. Moreover, the inhibition in data set [1] was determined as 70%; in data set [6] it was 31%.
On to `O=C1NC(=O)C(CCCCCC2CC2)(c2cccc(Cl)c2)N1` (centres undefined), for which, in data set [1], the inhibition is 87%.
Compound `C=CCCCCCC1(c2cccc(Cl)c2)NC(=O)N(CC=C)C1=O` (centres undefined) displayed an inhibition in data set [1] of 72%.
In data set [1], `C=CCCCCCC1(c2cccc(Cl)c2)NC(=O)NC1=O` (centres undefined) displayed an inhibition of 79%.
Same read-out and setting: the result for `CCCCCCCC1(c2cccc(Cl)c2)NC(=O)N(CC2CC2)C1=O` (centres undefined) reads 78%; that for `CCCCCCCC1(c2cccc(Cl)c2)NC(=S)NC1=O` (centres undefined), 67%.
`O=C1NC(=O)C(c2ccccc2)(c2ccccc2)N1` [PHENYTOIN] had an inhibition in data set [1] of 28%. Besides, the outcome in data set [4] and in data set [5] was Active.
`CCCCCCCC(O)(c1cccc(Cl)c1)c1ccc(F)c(F)c1` (centres undefined) displayed an inhibition in data set [1] of 42%.
As to `NCC1(CC(=O)O)CCCCC1`, in data set [8], the result was Active.
In data set [1], `CCCCCCCC(O)(c1cccc(Cl)c1)c1ccccn1` (centres undefined) showed an inhibition of 28%.
Same read-out and setting: the result for `CCCCCCCC1(c2cccc(Cl)c2)NC(=O)N(Cc2ccccc2)C1=O` (centres undefined) reads 72%; that for `O=C1NC(=O)C(CCCCCC2CO2)(c2cccc(Cl)c2)N1` (centres undefined), 28%.
Regarding `CCCCCCCC(O)(c1cccc(Cl)c1)c1cccc(OC)c1` (centres undefined), the inhibition in data set [1] stood at 51%.
Still for that read-out and setting: under `O=C1NC(=O)C(CCCOCc2ccccc2)(c2cccc(Cl)c2)N1` (centres undefined) stands 71%; under `CCCCCCCC1(c2cccc(Cl)c2)NC(=O)N(CCc2ccccc2)C1=O` (centres undefined), 17%.
Still for that read-out and setting: the result for `CCCCCCCC(O)(c1cccc(Cl)c1)c1cc(F)cc(OC)c1` (centres undefined) reads 56%; that for `CCCCCCCC(O)(c1cccc(Cl)c1)c1cc(C(F)(F)F)cc(C(F)(F)F)c1` (centres undefined), 8%; that for `C#CCN1C(=O)NC(CCCCCCC)(c2cccc(Cl)c2)C1=O` (centres undefined), 57%.
Still for that read-out and setting: the result for `CCCCCCCC1(c2cccc(Cl)c2)OC(C)(C)OC1=O` (centres undefined) reads 27%; that for `C#C/C(=C\CCCCCC)c1cccc(Cl)c1`, 32%; that for `C=CCCCCCC(O)(C(N)=O)c1cccc(Cl)c1` (centres undefined), 86%.
In data set [1], `CCCCCCCC(O)(C(N)=O)c1cccc(Cl)c1` (centres undefined) showed an inhibition of 48%.
On the same count and under the same terms, under `CCCCCCCC(O)(c1cc(F)cc(F)c1)c1cccc(Cl)c1` (centres undefined) stands 35%.
Compound `NC(=O)C(O)(CCCCOCc1ccccc1)c1cccc(Cl)c1` (centres undefined) registered an inhibition in data set [1] of 52%.
The same measure, in the same setting: under `C#CC(O)(CCCCCCC)c1cccc(Cl)c1` (centres undefined) stands 78%.

(Values after ChEMBL document CHEMBL2069248, “Synthesis and biological evaluation of a fluorescent analog of phenytoin as a potential inhibitor of neuropathic pain and imaging agent” (Bioorg Med Chem, 2012).)
